Activity calls are given as the source filed them. The rule behind the calls is not given here.
Experiments:
Rattus norvegicus [1] = assay: Antiinflammatory activity in Sprague-Dawley/Wistar osteoarthritis model rat assessed as decrease in monoiodoacetate-induced hyperalgesia at 20 mg/kg, po bid for 14 days administered from day of monoiodoacetate-challenge […] post by paw pressure test (reference value: 32.6 +/- 2.9 g); format: functional
Rattus norvegicus [2] = assay: Antiinflammatory activity in Sprague-Dawley/Wistar rat assessed as decrease in carrageenan-induced hyperalgesia at 10 mg/kg, po administered 4 hrs after carrageenan-challenge measured after 120 mins (reference value: 31.4 +/- 3.7 g); format: functional
Bos taurus = species: Bos taurus; assay: (§1) Inhibition of interleukin 1 beta-induced glycosaminoglycan release in bovine articular cartilage of metacarpophalangeal joints of feet treated 48 hrs after interleukin 1beta-challenge by DMB colorimetric assay; format: functional
Outline: (§2)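 Bovine metacarpophalangeal cartilage slices (about 100 mg per well) were cultured in serum-free DMEM at 37 °C, 5% CO2, with medium changed on days 1 and 2. On day 3 the slices were challenged with IL-1β 30 ng/mL plus compound for 48 h. GAG release was measured by the DMB (Farndale) assay and expressed as % of IL-1β alone, n = 3. EC50 is given with 95% CI.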

[3] = as §1; format: functional, Bos taurus; outline: as §2
Mus musculus = assay: Antinociceptive activity in po dosed Swiss albino mouse assessed as reduction in number of acetic acid-induced writhing counted 5 mins after acetic acid challenge counted for 10 mins; format: functional; details: read-out: MED
Outline: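 Male Swiss albino mice (23-25 g) dosed orally, then given 0.6% acetic acid (10 mL/kg) ip. Stretching movements counted for 10 min, starting 5 min after the acetic acid. Control group received CMC. At least 7 mice/group; mean ± SEM, ANOVA with Fisher's PLSD.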

Rattus norvegicus [4] = assay: Antiinflammatory activity in Sprague-Dawley/Wistar rat assessed as decrease in carrageenan-induced hyperalgesia at 10 mg/kg, po administered 4 hrs after carrageenan-challenge measured after 30 mins (reference value: 34.8 +/- 3.0 g); format: functional
Rattus norvegicus [5] = assay: Antiinflammatory activity in Sprague-Dawley/Wistar osteoarthritis model rat assessed as decrease in monoiodoacetate-induced hyperalgesia at 20 mg/kg, po bid for 14 days administered from day of monoiodoacetate-challenge followed by additional compound treatment after 30 mins […] by paw pressure test (reference value: 30.4 +/- 3.1 g); format: functional
Rattus norvegicus [6] = assay: Antiinflammatory activity in Sprague-Dawley/Wistar rat assessed as decrease in carrageenan-induced hyperalgesia at 10 mg/kg, po administered 4 hrs after carrageenan-challenge measured after 60 mins (reference value: 33.9 +/- 3.7 g); format: functional
Aorta [7] = assay: Vasorelaxant activity in Wistar rat endothelium-removed thoracic aortic rings assessed as reduction of KCl-induced vasoconstriction treated after KCl-challenge; format: functional, tissue-based
Outline: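 Thoracic aortic rings from male Wistar rats (250-350 g), endothelium removed by rubbing; removal confirmed as <10% relaxation to ACh 10 µM in KCl 30 mM-contracted rings. Rings contracted with KCl 30 mM; at plateau, 3-fold increasing compound concentrations (1 nM-10 µM) added. Isometric tension recorded. Emax given as % of KCl tone; pIC50 as -log molar concentration halving that tone. 6-10 experiments; also run with ODQ 1 µM.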

[8] = target: Prostaglandin G/H synthase 1 (Homo sapiens, UniProt P23219); assay: Inhibition of COX1 in human whole blood assessed as reduction in TXB2 generation
Sequence of Prostaglandin G/H synthase 1 (Homo sapiens, UniProt P23219) (P23219 whole entry): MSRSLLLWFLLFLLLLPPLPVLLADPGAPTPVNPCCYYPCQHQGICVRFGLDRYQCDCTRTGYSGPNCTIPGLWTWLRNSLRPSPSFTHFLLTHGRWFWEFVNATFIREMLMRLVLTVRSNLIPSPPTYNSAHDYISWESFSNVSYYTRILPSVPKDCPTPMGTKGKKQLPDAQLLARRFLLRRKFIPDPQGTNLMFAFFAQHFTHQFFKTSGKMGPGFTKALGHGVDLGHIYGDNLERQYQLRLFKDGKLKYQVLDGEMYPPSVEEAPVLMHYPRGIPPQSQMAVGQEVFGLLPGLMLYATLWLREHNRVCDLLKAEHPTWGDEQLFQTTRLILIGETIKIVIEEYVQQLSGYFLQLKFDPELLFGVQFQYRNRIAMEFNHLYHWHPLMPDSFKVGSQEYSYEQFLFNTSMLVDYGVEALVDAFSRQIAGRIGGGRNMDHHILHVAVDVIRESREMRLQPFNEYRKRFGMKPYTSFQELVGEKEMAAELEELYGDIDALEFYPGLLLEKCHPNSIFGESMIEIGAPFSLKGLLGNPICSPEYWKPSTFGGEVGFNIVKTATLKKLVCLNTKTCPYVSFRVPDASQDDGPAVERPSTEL
Outline: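 Clotting assay in whole blood from three healthy volunteers with no NSAID for 2 weeks. Compounds in DMSO were added at 0.1-300 µM final. Blood clotted in glass tubes at 37 °C for 1 h. Serum TXB2 was measured by RIA as a reflection of platelet COX-1 activity driven by endogenous thrombin.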

[9] = target: T1, Prostaglandin G/H synthase 1 (Mus musculus, UniProt P22437); assay: Inhibition of arachidonic acid-induced COX1 activity in mouse J774 cells assessed as decrease in PGE2 levels incubated for 15 mins prior to arachidonic acid-challenge measured after 30 mins by RIA; format: cell-based
T1 sequence (P22437 whole entry): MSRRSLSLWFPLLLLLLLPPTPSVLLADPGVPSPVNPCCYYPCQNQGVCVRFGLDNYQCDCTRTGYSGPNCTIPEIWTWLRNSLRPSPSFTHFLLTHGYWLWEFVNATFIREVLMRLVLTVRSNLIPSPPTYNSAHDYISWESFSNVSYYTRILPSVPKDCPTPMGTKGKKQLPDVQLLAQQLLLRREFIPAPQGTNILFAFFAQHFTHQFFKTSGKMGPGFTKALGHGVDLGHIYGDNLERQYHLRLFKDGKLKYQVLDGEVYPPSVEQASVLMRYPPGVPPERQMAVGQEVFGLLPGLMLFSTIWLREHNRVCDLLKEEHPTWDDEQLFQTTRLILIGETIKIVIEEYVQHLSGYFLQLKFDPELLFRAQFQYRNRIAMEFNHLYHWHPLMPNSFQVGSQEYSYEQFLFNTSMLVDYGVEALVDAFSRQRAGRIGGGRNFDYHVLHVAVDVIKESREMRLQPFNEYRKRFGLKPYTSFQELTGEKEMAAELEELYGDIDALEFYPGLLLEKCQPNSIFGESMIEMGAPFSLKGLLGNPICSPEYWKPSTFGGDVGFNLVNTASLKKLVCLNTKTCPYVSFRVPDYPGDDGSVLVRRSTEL
Outline: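 Cells were in DMEM with 10% FBS and adhered for 2 h at 37 °C. They were pretreated with compound (10 µM; 0.1-1 µM where inhibition exceeded 50%) for 15 min, then given 15 µM arachidonic acid for 30 min at 37 °C. Supernatant PGE2 was measured by RIA. Triplicate wells were used and the mean of three experiments reported. IC50 came from a variable-slope sigmoidal fit.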

Rattus norvegicus [10] = assay: Antiinflammatory activity in Sprague-Dawley/Wistar rat assessed as decrease in carrageenan-induced hyperalgesia at 20 mg/kg, po administered 4 hrs after carrageenan-challenge measured after 30 mins (reference value: 34.8 +/- 3.0 g); format: functional
Rattus norvegicus [11] = assay: Antiinflammatory activity in Sprague-Dawley/Wistar rat assessed as decrease in carrageenan-induced hyperalgesia at 20 mg/kg, po administered 4 hrs after carrageenan-challenge measured after 120 mins (reference value: 31.4 +/- 3.7 g); format: functional
Aorta [12] = assay: Vasorelaxant activity in Wistar rat endothelium-removed thoracic aortic rings assessed as reduction of KCl-induced vasoconstriction at 0.001 uM to 10 uM treated after KCl-challenge in presence of guanylate cyclase inhibitor 1H-[1,2,4]-oxadiazolo[4,3-a]quinoxalin-1-one; format: functional, tissue-based
Outline: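 Endothelium-denuded aortic rings from male Wistar rats (250-350 g) were preincubated with ODQ 1 µM. Rings were contracted with KCl 30 mM, then given 3-fold increasing concentrations from 1 nM to 10 µM. Emax is the % relaxation of KCl tone. pIC50 was calculated when efficacy reached 50%, from 6-10 experiments.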

Rattus norvegicus [13] = assay: Antiinflammatory activity in Sprague-Dawley/Wistar rat assessed as decrease in carrageenan-induced hyperalgesia at 20 mg/kg, po administered 4 hrs after carrageenan-challenge measured after 60 mins (reference value: 33.9 +/- 3.7 g); format: functional

For `Cc1c(CCOCCO[N+](=O)[O-])cc(-c2ccc(S(C)(=O)=O)cc2)n1-c1ccc(F)cc1`, the Activity (Rattus norvegicus [1]) was 43.5 g, the Activity (Rattus norvegicus [2]) was 48.3 g and the inhibition (Bos taurus) was “Dose-dependent effect”. It also gave an IC50 [3] of 1.5 µM, a minimal effective dose (Mus musculus) of 10 mg/kg and an Activity (Rattus norvegicus [4]) of 55.1 g. The Activity (Rattus norvegicus [5]) was 45.1 g, the Activity (Rattus norvegicus [6]) was 52.6 g and the IC50 (Aorta [7]) was no less than 10 µM. The pIC50 (Aorta [7]) was “Dose-dependent effect”, the IC50 [8] was 31.2 µM and the IC80 [8] was 63.3 µM. The inhibition [8] was “Dose-dependent effect”, the IC50 [9] was greater than 10 µM and the Activity (Rattus norvegicus [10]) was 56.8 g. For the same compound, the Activity (Rattus norvegicus [11]) was 43.8 g, the Activity (Aorta [12]) was “inactive” and the Activity (Rattus norvegicus [13]) was 49.2 g.

Source: ChEMBL document CHEMBL2331234, “Novel analgesic/anti-inflammatory agents: 1,5-diarylpyrrole nitrooxyalkyl ethers and related compounds as cyclooxygenase-2 inhibiting nitric oxide donors” (J Med Chem, 2013)
